# Rows were chosen to be rich in hits. Some 3.2% of all compounds tested hit in one or more screens of this group.
# Cneo AK release – Cryptococcus neoformans lysis via adenylate kinase release. C. neoformans lysis, adenylate kinase release luminescence, 4 h; normalised: neutral wells 0, clomiphene wells 100. lysis activity, % at 15 µM. 360,000 compounds, 0.2% hits;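 active means mean lysis activity across replicates of at least 80%, whatever share of replicates individually reach that level; inactive means mean lysis activity below 80%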
#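 Material: C. neoformans cells | Amount: Yeast cell density of 5 × 10^6 cells/mL | Medium: Fresh YPD growth medium | Dosing: Single dose | Times: Static 4 h at 37 °C with compound, 1 h detection | Detection: AK luminescence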
# S100A4 inh HTS – S100A4-myosin IIA interaction inhibition | S100A4/TAMRA-MyoIIA peptide fluorescence polarization | inhibition, % at 10.7 µM | 360,000 compounds, 0.14% hits | AID 652163;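 active means mean inhibition of at least 70% across replicates, with every replicate also reaching that level; inconclusive means mean inhibition reaches 70% but some replicates fall short; inactive means mean inhibition below 70%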
# Target sequence (P26447 whole entry, looked up): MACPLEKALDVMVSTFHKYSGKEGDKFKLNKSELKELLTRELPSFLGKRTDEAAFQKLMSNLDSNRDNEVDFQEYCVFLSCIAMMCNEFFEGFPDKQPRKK
#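 Test system: S100A4 monomer protein; Medium: HEPES pH 7.2 with CaCl2, KCl, NaCl, DTT, Triton; Probe or stimulus: TAMRA-labelled myosin IIA heavy-chain peptide probe, 5 nM; Doses: one dose per compound; Times: polarization read 5 min after assay mix addition, stable 5–60 min; Benchmarks: neutral control DMSO, positive control TFP.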
# AF4-AF9 inh – blocks AF4 peptide binding to human AF9; AlphaScreen, biotin-AF4 peptide binding to FLAG-AF9; inhibition, % at 10 µM; 350,000 compounds, 0.47% hits;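 active means every replicate reaching a set inhibition limit, whatever the replicate mean, cut at about 25% in these data; inconclusive means mean inhibition reaches that limit but some replicates miss it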;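 further: 0% = plate neutral control median and 100% = total signal loss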
# Target sequence (P42568 whole entry, looked up): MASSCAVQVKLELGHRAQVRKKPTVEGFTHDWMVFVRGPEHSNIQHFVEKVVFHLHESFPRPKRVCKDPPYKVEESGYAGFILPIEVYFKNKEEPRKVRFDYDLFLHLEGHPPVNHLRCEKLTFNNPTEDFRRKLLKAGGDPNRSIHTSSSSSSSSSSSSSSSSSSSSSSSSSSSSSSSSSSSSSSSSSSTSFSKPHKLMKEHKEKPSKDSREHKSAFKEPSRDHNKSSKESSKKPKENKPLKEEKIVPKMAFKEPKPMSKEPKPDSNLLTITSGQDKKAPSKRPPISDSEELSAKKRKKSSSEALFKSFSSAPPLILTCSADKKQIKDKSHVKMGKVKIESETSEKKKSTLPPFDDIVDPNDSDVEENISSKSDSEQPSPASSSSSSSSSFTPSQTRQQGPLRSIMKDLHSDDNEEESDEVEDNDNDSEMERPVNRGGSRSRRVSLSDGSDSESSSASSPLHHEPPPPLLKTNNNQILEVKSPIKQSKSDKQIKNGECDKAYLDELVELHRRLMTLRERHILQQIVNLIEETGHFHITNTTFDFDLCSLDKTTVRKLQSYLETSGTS
# Ecoli rRNA inh – inhibits bacterial ribosomal RNA function over humanized ribosomes. GFP signal change (wild-type ribosome), % (concentration not given with the values). 350,000 compounds, 1.6% hits. E. coli WT GFP vs humanized-ribosome RFP mutants, fluorescence, 24 h; active compounds read low; DMSO median 0, no signal -100;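 active means significant combined selectivity score with lowered wild-type GFP, culture density cut under 30%, mutant RFP and density less affected; inactive means any of these conditions unmet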
# DENV2 CPE – DENV2-induced cell death inhibition; DENV2-infected cells, cytopathic effect rescue, plate reader; CPE inhibition, % at 9.99 µM; 350,000 compounds, 1.7% hits; in the data active means CPE inhibition above about 20%, passing the limit was not always enough; inconclusive means no clear call, values can overlap the other calls; tested in BHK-21 cells;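 further: 0% = median of neutral control wells and 100% = median of positive control wells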
# PfHsp90 set2 – inhibits growth of yeast expressing Plasmodium falciparum Hsp90; S. cerevisiae expressing PfHsp90, BacTiter-Glo ATP, 48 h; yeast lacking PDR1 and PDR3 efflux regulators; inhibition, % at 9.4 µM; 310,000 compounds, 0.32% hits; AID 504621;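 active means every replicate shows inhibition above about 80%, whatever the replicate mean, limit read from the data; inconclusive means mean inhibition reaches the set limit but some replicate falls short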;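 further: 0% = DMSO neutral controls and 100% = 20 µM radicicol positive controls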
# Starred values were filed as active, the others as inactive; ? = inconclusive; . = no result given; ! = not confirmed by another sample.
SMILES,Cneo AK release,S100A4 inh HTS,AF4-AF9 inh,Ecoli rRNA inh,DENV2 CPE,PfHsp90 set2
C[C@@H]1CN([C@H](C)CO)C(=O)c2cc(/C=C/c3ccccc3)cnc2O[C@@H]1CN(C)S(=O)(=O)c1cccs1,-2,-2,6,-3,15,.
Cc1n[nH]c(C)c1Sc1ccccc1[N+](=O)[O-],.,-1,2,-34*,5,.
O=C(c1ccccc1)N1C[C@@H]2[C@H](c3ccccc31)[C@@H](CO)N2C(=O)CN1CCOCC1,-3,-4,-5,2,-6,.
Cc1ccc(CN2CCN(/N=C\c3cccc([N+](=O)[O-])c3)CC2)cc1,-3,-3,15,-25*,4,-6
C[C@@H]1CN([C@@H](C)CO)C(=O)Cc2cc(NC(=O)Cc3cn(C)c4ccccc34)ccc2O[C@H]1CN(C)C(=O)Nc1cccc2ccccc12,-3,4,1,-3,12,.
COc1cccc(-n2c(Cc3cc(=O)[nH]c(=O)[nH]3)nnc2SCC(=O)N2CCCCCC2)c1,-1,-1,-2,3,69*,-1
COc1cccc(C2Oc3ccccc3C3CC(c4cccs4)=NN32)c1 (configuration not stated),-1,-9,5,-29*,81*,.
O=C(Cc1ccccn1)N1CC2(C1)[C@H](c1ccccc1)[C@@H](CO)N2C(=O)c1ccccc1,.,1,-3,-1,11,.
O=[N+]([O-])c1ccc(/C=N/n2cnc3ccccc32)s1,-3,-1,0,0,-3,105*
CCCC(=O)Nc1ccc2c(c1)OC[C@@H](C)N(Cc1ccccc1F)C[C@@H](C)[C@@H](OC)CN(C)C2=O,3,-9,0,-3,-8,.
CN(C)CC/C=C1/c2ccccc2Sc2ccc(Cl)cc21,2,-3,27*!,-10,0,-10
O=C(NCCc1c[nH]c2ccccc12)/C(=C\c1cccnc1)NC(=O)c1ccco1,.,-3,4,0,2,4
C=CC(=O)Nc1cccc(Oc2ccnc(Nc3ccc(N4CCN(C)CC4)cc3)n2)c1,-4,2,70*,-3,-5,-25
CCN(Cc1ccccc1)C(=O)c1[nH]c2ccc(OC)cc2c1C,-3,3,3,5,5,-1
Cc1noc(C)c1NC(=O)N(C)C[C@H]1Oc2ccc(NS(=O)(=O)c3cn(C)cn3)cc2CC(=O)N([C@H](C)CO)C[C@H]1C,102*,-1,1,2,-14,.
COc1ccc(S(=O)(=O)N(C)C[C@@H]2Oc3ccc(N(C)C)cc3CC(=O)N([C@H](C)CO)C[C@H]2C)cc1,0,5,2,-2,30*,.
COc1ccc(S(=O)(=O)N(C)C[C@H]2Oc3c(NC(=O)NC(C)C)cccc3C(=O)N([C@@H](C)CO)C[C@@H]2C)cc1,-1,14,-2,-4,-2,.
CCOCCN1CCN(C2c3ccccc3CSc3ccccc32)CC1 (configuration not stated),1,-2,11,-25*,-5,0
CNC[C@@H]1OCCCC[C@@H](C)Oc2ccc(NC(=O)Nc3ccc4c(c3)OCO4)cc2C(=O)N([C@H](C)CO)C[C@@H]1C,89*,3,-4,2,?,.
Cc1ccc(NS(=O)(=O)c2ccc(C(=O)NCCCN3CCCC3=O)cc2)cc1,0,2,8,2,103*,2
C[C@@H]1CN([C@H](C)CO)C(=O)c2cc(C#C[C@@H](C)O)cnc2O[C@H]1CN(C)C(=O)c1ccc(F)cc1,-1,-3,-1,-2,43*!,.
CCOC(=O)[C@H]1[C@H]2COc3ccccc3[C@@H]2N2C(=O)c3cc(C)ccc3NC(=O)[C@@]12C,-1,-3,11,-7,5,16
CCOC(=O)N1CCN(C(=O)C2CCC(=O)N2C(C)C)CC1 (configuration not stated),-2,.,.,.,.,15
CS(=O)(=O)N1[C@@H](CO)[C@@H](c2ccccc2)C12CN(Cc1cc(F)ccc1F)C2,.,0,2,-7,40*,.
CCNC(=O)C[C@H]1CC[C@@H]2[C@H](COC[C@H](O)CN2Cc2ccc(Cl)c(Cl)c2)O1,47,3,-1,0,82*,.
SMILES,Cneo AK release,S100A4 inh HTS,AF4-AF9 inh,Ecoli rRNA inh,DENV2 CPE,PfHsp90 set2
Cc1cc(/C=C(\C#N)C(=O)NCc2ccccc2)cc(C)c1O,-1,5,1,-3,11,8
COc1ccc(CN2[C@@H](CO)[C@@H]3c4ccccc4NC[C@@H]32)cc1,-2,11,2,0,66*,.
O=C(C[C@H]1CC[C@@H]2[C@H](COC[C@@H](O)CN2S(=O)(=O)c2cccc(Cl)c2)O1)NC1CCCC1,-1,12,26*,-3,10,.
COc1cccc(Oc2cn[nH]c2-c2ccc(O)cc2O)c1,3,.,.,.,.,-21
COc1cccc2sc(Nc3nc(-c4ccccn4)cs3)nc12,-4,.,.,.,.,107*
COc1ccccc1-n1cnc2cc(NCc3ccccc3O)ccc21,1,-7,11,-18*,-2,-9
O=C(C[C@@H]1C[C@@H]2c3cc(NC(=O)C4CCOCC4)ccc3O[C@@H]2[C@H](CO)O1)NCc1cc(F)ccc1F,14,20,7,6,1,.
CN1C(=O)c2cc(NC(=O)NC3CCCC3)ccc2OC[C@H]2O[C@H](CC(=O)NCC3CC3)CC[C@@H]21,-2,0,-2,-1,4,.
Cc1ccc(S(=O)(=O)N(C(=O)c2ccncc2)c2ccc(OC(=O)c3ccncc3)cc2)cc1,.,.,.,.,.,95*
O=C(COc1ccc2ccc(=O)oc2c1)NC1CCS(=O)(=O)C1 (configuration not stated),-3,-5,1,9,0,.

# High-throughput results (PubChem BioAssay)
